Laboratory results published in ChEMBL document CHEMBL5303300, “EUbOPEN Chemogenomics Library - Multiplex” (2023).
Several values for one entry are separate records, joined by “and”; a condition that tells them apart may be missing. Equal entries are not always repeated.

Tested on: Fibroblast
Experiment: Multiplex assay against human fibroblast
Format: toxicity, cell-based
Conditions: number of replicates 2
Method in brief: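 Phenotypes for tubulin, mitochondrial mass and membrane permeability are expressed as per cents of healthy-nucleus cells. Cells were stained live at seeding with Hoechst33342, BioTracker Green Microtubule Cytoskeleton Dye, MitoTracker Red and Annexin V Alexa Fluor 680, then imaged after compound addition on a CQ1 microscope at 37°C and 5% CO2. Machine-learning gating in CellPathfinder separated Hoechst high-intensity objects from normal cells, divided normal cells by nuclear state (healthy, pyknosed, fragmented) and divided pyknosed cells into mitotic or apoptotic.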

[1] = 12 h, 1 µM, compound concentration 1 uM
[2] = 12 h, 10 µM, compound concentration 10 uM
[3] = 24 h, 1 µM, compound concentration 1 uM
[4] = 24 h, 10 µM, compound concentration 10 uM
[5] = 48 h, 1 µM, compound concentration 1 uM
[6] = 48 h, 10 µM, compound concentration 10 uM

CCN(CC)C/C=C/C(=O)Nc1cc2c(Nc3ccc(F)c(Cl)c3)ncnc2cc1OCC1CC1
Population Apoptotic (%) [1]: 48% and 35% | Population Fragmented Nuclei (%) [1]: 14% and 17% | Population Healthy Nuclei (%) [1]: 62% and 55% | Population Hoechst High Intensity Objects (%) [1]: 0% | Population Membrane Permeable-Phenotype (%) [1]: 10% and 15% | Population Mitochondria Different-Phenotype (%) [1]: 2% and 4% | Population Mitotic Cells (%) [1]: 51% and 65% | Population Normal (%) [1]: 100% | Population Pyknosed Nuclei (%) [1]: 22% and 26% | Population Tubulin-Different-Phenotype (%) [1]: 61% and 56% | Total Cell Count [1]: 189 and 225 | Population Apoptotic (%) [2]: 63% and 58% | Population Fragmented Nuclei (%) [2]: 19% and 20% | Population Healthy Nuclei (%) [2]: 47% and 51% | Population Hoechst High Intensity Objects (%) [2]: 0% | Population Membrane Permeable-Phenotype (%) [2]: 25% and 20% | Population Mitotic Cells (%) [2]: 36% and 41% | Population Normal (%) [2]: 100% | Population Pyknosed Nuclei (%) [2]: 33% and 27% | Population Tubulin-Different-Phenotype (%) [2]: 92% and 87% | Total Cell Count [2]: 209 and 264 | Population Apoptotic (%) [3]: 52% and 62% | Population Fragmented Nuclei (%) [3]: 17% and 20% | Population Healthy Nuclei (%) [3]: 60% and 64% | Population Hoechst High Intensity Objects (%) [3]: 1% and 0% | Population Membrane Permeable-Phenotype (%) [3]: 2% and 4% | Population Mitochondria Different-Phenotype (%) [3]: 7% and 12% | Population Mitotic Cells (%) [3]: 47% and 37% | Population Normal (%) [3]: 98% and 100% | Population Pyknosed Nuclei (%) [3]: 22% and 15% | Population Tubulin-Different-Phenotype (%) [3]: 75% and 62% | Total Cell Count [3]: 192 and 231 | Population Apoptotic (%) [4]: 91% and 85% | Population Fragmented Nuclei (%) [4]: 13% and 8% | Population Healthy Nuclei (%) [4]: 13% and 19% | Population Hoechst High Intensity Objects (%) [4]: 0% | Population Membrane Permeable-Phenotype (%) [4]: 14% and 16% | Population Mitochondria Different-Phenotype (%) [4]: 71% and 56% | Population Mitotic Cells (%) [4]: 8% and 14% | Population Normal (%) [4]: 99% | Population Pyknosed Nuclei (%) [4]: 72% and 71% | Population Tubulin-Different-Phenotype (%) [4]: 95% and 89% | Total Cell Count [4]: 154 and 190 | Population Apoptotic (%) [5]: 73% and 53% | Population Fragmented Nuclei (%) [5]: 28% and 25% | Population Healthy Nuclei (%) [5]: 59% and 63% | Population Hoechst High Intensity Objects (%) [5]: 0% | Population Membrane Permeable-Phenotype (%) [5]: 3% and 1% | Population Mitochondria Different-Phenotype (%) [5]: 10% and 8% | Population Mitotic Cells (%) [5]: 26% and 46% | Population Normal (%) [5]: 100% and 99% | Population Pyknosed Nuclei (%) [5]: 12% and 11% | Population Tubulin-Different-Phenotype (%) [5]: 68% and 45% | Total Cell Count [5]: 210 and 233 | Population Apoptotic (%) [6]: 92% and 94% | Population Fragmented Nuclei (%) [6]: 22% and 28% | Population Healthy Nuclei (%) [6]: 10% and 21% | Population Hoechst High Intensity Objects (%) [6]: 0% | Population Membrane Permeable-Phenotype (%) [6]: 41% and 38% | Population Mitochondria Different-Phenotype (%) [6]: 29% and 19% | Population Mitotic Cells (%) [6]: 7% and 5% | Population Normal (%) [6]: 100% | Population Pyknosed Nuclei (%) [6]: 67% and 49% | Population Tubulin-Different-Phenotype (%) [6]: 47% and 93% | Total Cell Count [6]: 168 and 145

COc1cc(N(C)c2ccnc3ccc(C(F)(F)F)cc23)cc(OC)c1OC
Population Apoptotic (%) [1]: 43% and 38% | Population Fragmented Nuclei (%) [1]: 7% and 10% | Population Healthy Nuclei (%) [1]: 68% and 65% | Population Hoechst High Intensity Objects (%) [1]: 0% | Population Membrane Permeable-Phenotype (%) [1]: 10% and 7% | Population Mitochondria Different-Phenotype (%) [1]: 0% | Population Mitotic Cells (%) [1]: 56% and 61% | Population Normal (%) [1]: 100% and 99% | Population Pyknosed Nuclei (%) [1]: 23% and 24% | Population Tubulin-Different-Phenotype (%) [1]: 21% and 18% | Total Cell Count [1]: 216 and 225 | Population Apoptotic (%) [2]: 48% and 39% | Population Fragmented Nuclei (%) [2]: 6% and 11% | Population Healthy Nuclei (%) [2]: 77% and 63% | Population Hoechst High Intensity Objects (%) [2]: 0% | Population Membrane Permeable-Phenotype (%) [2]: 4% and 9% | Population Mitochondria Different-Phenotype (%) [2]: 5% and 4% | Population Mitotic Cells (%) [2]: 51% and 60% | Population Normal (%) [2]: 100% | Population Pyknosed Nuclei (%) [2]: 15% and 24% | Population Tubulin-Different-Phenotype (%) [2]: 33% and 40% | Total Cell Count [2]: 175 and 219 | Population Apoptotic (%) [3]: 48% and 50% | Population Fragmented Nuclei (%) [3]: 7% and 13% | Population Healthy Nuclei (%) [3]: 69% and 59% | Population Hoechst High Intensity Objects (%) [3]: 0% | Population Membrane Permeable-Phenotype (%) [3]: 8% and 4% | Population Mitochondria Different-Phenotype (%) [3]: 1% | Population Mitotic Cells (%) [3]: 51% and 49% | Population Normal (%) [3]: 100% and 99% | Population Pyknosed Nuclei (%) [3]: 23% and 27% | Population Tubulin-Different-Phenotype (%) [3]: 24% and 14% | Total Cell Count [3]: 229 and 213 | Population Apoptotic (%) [4]: 60% and 54% | Population Fragmented Nuclei (%) [4]: 9% and 12% | Population Healthy Nuclei (%) [4]: 71% and 66% | Population Hoechst High Intensity Objects (%) [4]: 0% | Population Membrane Permeable-Phenotype (%) [4]: 4% | Population Mitochondria Different-Phenotype (%) [4]: 3% and 6% | Population Mitotic Cells (%) [4]: 39% and 45% | Population Normal (%) [4]: 100% and 99% | Population Pyknosed Nuclei (%) [4]: 18% and 20% | Population Tubulin-Different-Phenotype (%) [4]: 27% and 30% | Total Cell Count [4]: 176 and 216 | Population Apoptotic (%) [5]: 66% and 47% | Population Fragmented Nuclei (%) [5]: 8% and 14% | Population Healthy Nuclei (%) [5]: 73% and 61% | Population Hoechst High Intensity Objects (%) [5]: 0% | Population Membrane Permeable-Phenotype (%) [5]: 1% and 7% | Population Mitochondria Different-Phenotype (%) [5]: 0% | Population Mitotic Cells (%) [5]: 33% and 52% | Population Normal (%) [5]: 100% | Population Pyknosed Nuclei (%) [5]: 18% and 23% | Population Tubulin-Different-Phenotype (%) [5]: 10% and 12% | Total Cell Count [5]: 229 and 214 | Population Apoptotic (%) [6]: 64% and 75% | Population Fragmented Nuclei (%) [6]: 9% and 12% | Population Healthy Nuclei (%) [6]: 72% and 70% | Population Hoechst High Intensity Objects (%) [6]: 0% | Population Membrane Permeable-Phenotype (%) [6]: 0% and 1% | Population Mitochondria Different-Phenotype (%) [6]: 3% and 5% | Population Mitotic Cells (%) [6]: 35% and 24% | Population Normal (%) [6]: 99% and 100% | Population Pyknosed Nuclei (%) [6]: 18% and 16% | Population Tubulin-Different-Phenotype (%) [6]: 35% and 25% | Total Cell Count [6]: 173 and 226

CS(=O)(=O)c1ccc(C(=O)Nc2ccc(F)c(COc3ccc(Br)cc3CNCCO)c2)c(Cl)c1.O=CO
Population Apoptotic (%) [1]: 41% and 39% | Population Healthy Nuclei (%) [1]: 69% and 66% | Population Mitotic Cells (%) [1]: 58% and 60% | Total Cell Count [1]: 178 and 232 | Population Apoptotic (%) [2]: 50% and 51% | Population Healthy Nuclei (%) [2]: 49% | Population Mitotic Cells (%) [2]: 50% and 48% | Population Pyknosed Nuclei (%) [2]: 35% and 30% | Total Cell Count [2]: 220 and 252 | Population Apoptotic (%) [3]: 63% and 46% | Population Healthy Nuclei (%) [3]: 68% and 56% | Population Mitotic Cells (%) [3]: 36% and 53% | Total Cell Count [3]: 202 and 243 | Population Apoptotic (%) [4]: 68% and 73% | Population Healthy Nuclei (%) [4]: 54% and 56% | Population Mitotic Cells (%) [4]: 31% and 26% | Population Pyknosed Nuclei (%) [4]: 27% and 22% | Total Cell Count [4]: 219 and 283 | Population Apoptotic (%) [5]: 54% and 68% | Population Healthy Nuclei (%) [5]: 71% and 72% | Population Mitotic Cells (%) [5]: 45% and 31% | Total Cell Count [5]: 202 and 207 | Population Apoptotic (%) [6]: 88% and 77% | Population Healthy Nuclei (%) [6]: 63% and 61% | Population Mitotic Cells (%) [6]: 11% and 22% | Population Pyknosed Nuclei (%) [6]: 22% | Total Cell Count [6]: 200 and 244
